The text below walks through data of PMC11887798 (Science Advances, 2025).

One series concerns C57BL/6 mice. Description: APAP-induced ALF model validation. The format is in vivo, mouse. The settings on record: APAP 500 mg/kg i.p. Put shortly: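 Male C57BL/6 mice were housed under SPF conditions with a 12-hour/12-hour light/dark cycle at 22°C and 45 to 60% humidity. APAP was dissolved in physiological saline by heating at 50°C and given intraperitoneally to induce acute liver failure.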

The next series addresses P-selectin. The conditions noted are these: read-out: natural PSGL-1 binding to P-selectin (Kd); ref [23]; cited from earlier work.

As for `CC(=O)Nc1ccc(O)cc1` [APAP, acetaminophen], the “serum ALT and AST” value in the series with C57BL/6 mice (n = 6) was “rising rapidly within 12 hours and peaking at 24 hours”. Also, in the series with C57BL/6 mice (within 72 hours, n = 10), the mortality of mice result is given as “over 50%”.

B1: PSGL-1: natural P-selectin ligand on neutrophils (protein, UniProt Q14242 42-412, looked up)
P-selectin glycoprotein …: QATEYEYLDYDFLPETEPPEMLRNSTDTTPLTGPGTPESTTVEPAARRSTGLDAGGAVTELTTELANMGNLSTDSAAMEIQTTQPAATEAQTTQPVPTEAQTTPLAATEAQTTRLTATEAQTTPLAATEAQTTPPAATEAQTTQPTGLEAQTTAPAAMEAQTTAPAAMEAQTTPPAAMEAQTTQTTAMEAQTTAPEATEAQTTQPTATEAQTTPLAAMEALSTEPSATEALSMEPTTKRGLFIPFSVSSVTHKGIPMAASNLSVNYPVGAPDHISVKQCLLAILILALVATIFFVCTVVLAVRLSRKGHMYPVRNYSPTEMVCISSLLPDGGEGPSATANGGLSKAKSPGLTPEPREDREGDDLTLHSFLP
For B1, on P-selectin, the Kd is 0.32 µM.

For orientation: Kd means the equilibrium constant for the complex coming apart.
